Sampled rows, rich in hits. Any-hit rate of the full collection: about 3.1%.
OX1R antag-1 = antagonists of human orexin 1 receptor (OX1R); Orexin/Hypocretin receptor type 1 (Homo sapiens), O43613; OX1R-expressing cells, FRET antagonist read-out; inhibition, % at 6.6 µM; 330,000 tested, 1.8% active; AID 485270, 2010; in the data active = inhibition mostly above about 38%, no sharp cut-off; inactive = mostly below about 40%;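 also: 0% = agonist challenge alone and 100% = reference antagonist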
CHO parental Ca = ATP-evoked calcium signal inhibitors, parental CHO, primary screen, counter-screen for OX1R antagonist project, cell-based, fluorescence, Fluo-8 calcium dye; parental CHO-K1, ATP-induced calcium, Fluo-8 fluorescence; inhibition, % at 5.6 µM; 330,000 tested, 0.63% active;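 active = inhibition above that plate's mean sample inhibition plus 3 SD, cut at about 26% in these data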;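 also: 0% = ATP-challenged DMSO wells and 100% = DMSO wells without ATP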
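test system = CHO parental line | reagent = ATP stimulus | measured by = intracellular calcium via Fluo-8 no-wash fluorescent dye | control set = ATP and no-ATP DMSO wells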
GPR7 antagonist = GPR7 receptor antagonists, primary screen, cell-based, fluorescence, single concentration; inhibition, % at 4.4 µM; Neuropeptides B/W receptor type 1 (Homo sapiens), P48145; 290,000 tested, 1.1% active; GPR7-expressing cells, fluorescence antagonist assay; in the data active = inhibition above about 16%, passing the limit was not always enough;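 also: cells stimulated with the agonist NPW; 0% = agonist with vehicle and 100% = vehicle without agonist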
Target sequence (P48145 whole entry, looked up): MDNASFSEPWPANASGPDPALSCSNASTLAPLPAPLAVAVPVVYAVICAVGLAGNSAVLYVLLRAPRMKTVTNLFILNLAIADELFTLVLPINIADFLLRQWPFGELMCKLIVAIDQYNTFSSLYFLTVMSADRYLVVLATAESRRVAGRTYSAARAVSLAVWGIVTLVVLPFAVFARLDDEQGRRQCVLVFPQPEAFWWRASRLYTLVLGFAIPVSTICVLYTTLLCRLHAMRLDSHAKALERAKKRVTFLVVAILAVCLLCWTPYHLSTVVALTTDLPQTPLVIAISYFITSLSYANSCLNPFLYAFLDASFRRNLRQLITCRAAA
GalR3 antagonist = GalR3 antagonists in HEK293 cells, primary screen, cell-based, fluorescence readout. Galanin receptor type 3 (Homo sapiens), O60755. HEK293 GalR3-CNG cAMP membrane potential fluorescence; galR3 body fused to GalR1 C-terminus. inhibition, % at 3 µM. 360,000 tested, 0.44% active. AID 651719, 2012;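 active = inhibition above the screen-wide average plus 3 SD, cut at about 13% in these data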;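 also: forskolin and galanin both at EC90 stimulate the cells; cAMP rise reported by CNG channel membrane potential dye signal; 0% = forskolin plus galanin with DMSO and 100% = forskolin alone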
Target sequence (O60755 1-299 limits assumed): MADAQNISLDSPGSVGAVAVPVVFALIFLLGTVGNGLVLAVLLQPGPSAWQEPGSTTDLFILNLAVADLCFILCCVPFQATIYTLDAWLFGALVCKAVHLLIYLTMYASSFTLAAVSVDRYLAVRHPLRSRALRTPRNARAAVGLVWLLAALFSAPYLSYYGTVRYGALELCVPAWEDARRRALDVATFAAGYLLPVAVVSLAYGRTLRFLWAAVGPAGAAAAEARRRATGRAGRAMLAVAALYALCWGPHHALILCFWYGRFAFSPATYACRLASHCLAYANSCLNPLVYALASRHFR
OX1R antag-2 = OX1R (HCRTR1) antagonists, primary screen, fluorescence, CHO/OX1R cells, Fluo-8 calcium, orexin A. Orexin/Hypocretin receptor type 1 (Homo sapiens), O43613. Fluo-8 calcium fluorescence. inhibition, % at 5 µM. 330,000 tested, 0.43% active. AID 434989, 2010;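 active = inhibition above its plate's threshold, mean inhibition of all tested compounds on the plate plus 3 SD, cut at about 37% in these data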;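 also: 0% = orexin A challenge wells and 100% = SB-334867-A antagonist wells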
The depositor's hits bear a star; . = no result shown.

SMILES	OX1R antag-1	CHO parental Ca	GPR7 antagonist	GalR3 antagonist	OX1R antag-2
O=C(CNC(=O)c1ccc(Cl)cc1Cl)OCn1nnc2ccccc2c1=O	10.4	-16.0	.	-4.4	-14.3
CC1(c2ccccc2)NC(=O)N(CC(=O)N(CC(=O)Nc2ccccc2C(F)(F)F)Cc2ccco2)C1=O (stereo not given)	.	.	.	-4.3	.
COc1cc2cccc(OC)c(=O)c2c(O)c1OC	65.8*	0.1	-1.7	-2.9	-7.8
CCC(Cc1ccccc1)NC(=O)c1cc(S(=O)(=O)N2CCCCC2)c[nH]1 (stereo not given)	12.8	-15.2	-0.6	4.6	-14.1
O=C1c2ccccc2-c2onc3ccc(NCc4ccco4)c1c23	81.6*	36.8	-7.7	.	62.3*
COc1ccc(C/C(N)=N/OC(=O)C(c2ccccc2)c2ccccc2)cc1OC	21.4	-9.4	-12.1	-7.0	53.8*
CCCN(CC(=O)Nc1c(C)cccc1CC)C(=O)SCC	12.3	-16.0	17.3	-5.7	1.2
C[C@@H]1ON(C)[C@H]2C[C@H]3c4[nH]c5cccc(Br)c5c4CCN3C(=O)[C@@H]12	.	.	.	-8.0	.
CC1CCN(CCOc2ccccc2-c2ccccc2)CC1	-3.3	-14.0	20.7	-12.3	-27.3
CCCN1C(=O)/C(=C/c2ccc(N3CCCC3)c(C)c2)NC1=S	22.2	87.0*	4.2	0.8	93.5*
COc1ccc(C)cc1NC(=O)c1ccccc1NS(=O)(=O)c1cccc2cccnc12	69.8*	-11.8	-3.4	-9.8	15.3
COc1ccc(S(=O)(=O)Cc2ccc(C(=O)NCCCN3CCc4ccccc4C3)o2)cc1	7.6	-26.2	-12.4	8.0	-40.8
CCOC(=O)C1=C(C)Nc2ccccc2N=C1N	24.7	-9.3	-17.7	-4.3	7.5
CCCN1C(=O)/C(=C/c2ccc(OCC(=O)OCC)cc2)NC1=S	.	.	-17.0	-12.6	.
C[C@H]1CN(C(=O)OC(C)(C)C)CCN1c1ccc(N2CCS(=O)(=O)CC2)c(C#N)c1	.	.	.	-7.7	.
O=Cc1ccccc1Oc1ccccc1	2.0	3.2	-15.2	-3.8	1.6
CCCc1cc(=O)[nH]c(SCC(=O)NCC2COc3ccccc3O2)n1 (stereo not given)	8.7	-17.0	.	-1.5	-15.8
CCSC(=O)N(CC)CC(=O)Nc1c(CC)cccc1CC	21.7	-8.7	20.7*	.	-10.7
CC(C)Oc1ccc(/C=N/NC(=O)c2nnn(-c3nonc3N)c2CN(C)c2ccccc2)cc1	56.3*	-6.4	-16.4	3.2	21.6
O=S(=O)(c1ccccc1)N1CCC(n2cnc3ccccc32)CC1	4.8	-32.5	-7.9	-10.4	-34.4
CC1=C(C(=O)Nc2ccc(Cl)cc2)C(c2cccs2)n2nnnc2N1 (stereo not given)	8.3	-12.1	20.1*	-5.2	-7.3
O=C(Nc1cccc(C(F)(F)F)c1)Oc1ccc(Cl)c2cccnc12	23.0	62.5*	31.6*	-9.2	33.5
O=C(Nc1ccc2nc(-c3ccco3)c(-c3ccco3)nc2c1)NC1CC1	.	.	-1.5	.	.
COc1ccc(/C=N/NC(=O)c2ccoc2C)cc1COc1c(C)cccc1C	36.9	74.4*	21.8	9.2	51.1*
O=C(NCC(=O)N(c1cccnc1)C(C(=O)NC1CCCCC1)c1ccccc1F)c1ccco1 (stereo not given)	22.4	-2.7	-19.6	-1.8	-12.1
SMILES	OX1R antag-1	CHO parental Ca	GPR7 antagonist	GalR3 antagonist	OX1R antag-2
O=C(CCc1nnc2ccc(NCc3ccco3)nn12)N1CCN(c2ccc(F)cc2)CC1	-1.8	-18.4	0.7	-9.2	-17.9
Cc1csc(=O)n1CCC(=O)OCc1nnc(-c2ccc(Cl)cc2)o1	.	.	.	2.9	.
COc1ccc(C(=O)Nc2cccc3c2CCCC3)cc1	17.1	5.7	4.2	-1.6	-21.1
Cc1nc(NC(=O)c2cc3c(s2)CCCCC3)sc1C(=O)N(C)C	31.9	-29.4	0.6	-3.8	1.8
O=C(CSc1ccccn1)Nc1ccc2[nH]c(=O)[nH]c2c1	5.3	0.7	.	-2.5	1.7
CCC(CC)NC(=O)CON=C1c2ccccc2-c2ccccc21	51.4*	-21.1	-11.4	1.2	-13.0
N#CC1=C2SCC(O)(c3ccccc3)N2C(=O)CC1c1cccs1 (stereo not given)	15.6	-11.1	17.4*	-5.9	-15.7
CSC1=NC(=O)/C(=C/c2ccc(SC)cc2)S1	39.1*	-11.2	-10.5	3.2	-17.7
COc1ccc(/C=C/C(=O)c2ccc(OC)cc2OC)c(OC)c1	51.2*	2.6	-7.4	-6.5	-15.7
CN(C(=O)COc1ccccc1C(=O)NCCOc1ccccc1)c1ccccc1	80.0*	92.3*	9.1	5.4	78.4*
c1ccc(Nc2ncnc3sccc23)cc1	13.0	5.6	-6.8	-7.5	-6.6
CCOC(=O)N/N=C\c1ccc([N+](=O)[O-])s1	52.4*	-4.3	-2.8	-7.0	-4.1
Cn1cc([N+](=O)[O-])c(C(=O)N/N=C/c2ccncc2)n1	75.4*	3.5	-12.5	-0.4	7.7
CCc1nc2c(OCc3ccccc3C(=O)OC)cccn2c1N(C)C(=O)c1cccc(OC)c1	.	.	.	-6.1	.
O=C(Nc1ccc(N2CCOCC2)cc1)Nc1ccc2nc(-c3ccco3)c(-c3ccco3)nc2c1	51.1*	7.0	-16.6	-1.8	-6.5
COc1cccc(C(CC(=O)Nc2cccc3ccccc23)NC(=O)c2ccccc2)c1 (stereo not given)	34.8*	-2.4	-11.3	-9.0	-15.1
CC1(C(=O)NS(=O)(=O)c2ccc(Cl)cc2)CCN1C(=O)c1ccc(C2CCCCC2)cc1 (stereo not given)	.	.	.	-6.3	.
COc1ccc2nc(C)cc(SCC(=O)NNC(=O)COc3cccc4ccccc34)c2c1	71.0*	-16.1	-1.6	-4.0	13.8
O=C(Nc1ccc(C(=O)N2CCOCC2)cc1)c1ccc([N+](=O)[O-])cc1	43.7*	-9.7	-1.3	-1.4	0.6
O=C(Nc1ccc2cccnc2c1)c1ccc(Br)cc1	29.7*	-13.2	-9.9	-5.3	1.8
CN1OC[C@@H]2CN(C(=O)C3CCCCC3)[C@H](c3ccc(N4CCCCC4)cc3)C[C@@H]21	.	.	.	-6.7	.
CC(=O)OC[C@H]1O[C@@H](O[C@H]2C[C@]3(C)C(C[C@@H](O)C4C([C@]5(C)CC[C@@H](C(C)(C)O)O5)CC[C@]43C)[C@@]3(C)CC[C@H](O)C(C)(C)C23)[C@H](O[C@@H]2O[C@@H](C)[C@H](O)[C@@H](O)[C@H]2O)[C@@H](O)[C@@H]1O (stereo not given in full)	2.5	-3.2	.	-5.4	4.0
O=C(NCc1ccco1)NC(=O)c1csc([N+](=O)[O-])c1	25.8	7.0	-7.9	-2.9	-16.5
O=C(CCNC(=O)c1ccc([N+](=O)[O-])cc1)Nc1ccc(F)cc1	31.2	-5.3	9.2	-7.9	-12.9

Screens from PubChem BioAssay.
